This is an account of results in ChEMBL document CHEMBL1671681, “Distribution of serotypes, genotypes, and resistance determinants among macrolide-resistant Streptococcus pneumoniae isolates” (2010).

Assay type in all cases: functional
For assay [1], the system named is Streptococcus pneumoniae. In words: Antimicrobial activity against erythromycin-resistant Streptococcus pneumoniae by broth microdilution method. The method in brief: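 Isolates were tested by broth microdilution in commercial microtiter trays. Medium was cation-adjusted Mueller-Hinton broth supplemented with 3 to 5% lysed horse blood. MICs were interpreted by CLSI criteria.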
(In broth dilution the organism is exposed to a series of concentrations in liquid medium.)

For assay [2], the system named is Streptococcus pneumoniae. In words: Antimicrobial activity against erythromycin-resistant Streptococcus pneumoniae assessed as resistant isolates by broth microdilution method. The method in brief: (§1)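 Isolates were tested by broth microdilution in commercial microtiter trays. Medium was cation-adjusted Mueller-Hinton broth supplemented with 3 to 5% lysed horse blood. MICs were interpreted by CLSI criteria. For penicillin, the pre-2008 breakpoints were applied (susceptible ≤0.06 mg/liter).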

Assay [3] concerns Streptococcus pneumoniae. In words: Antimicrobial activity against erythromycin-resistant Streptococcus pneumoniae assessed as susceptible isolates by broth microdilution method. The method in brief: as §1
Assay [4] deals with Streptococcus pneumoniae. In words: Antimicrobial activity against erythromycin-resistant Streptococcus pneumoniae assessed as resistant isolates by broth microdilution method in presence of clavulanic acid. Put shortly: as §1
The test system of assay [5] is Streptococcus pneumoniae. In words: Antimicrobial activity against erythromycin-resistant Streptococcus pneumoniae assessed as susceptible isolates by broth microdilution method in presence of clavulanic acid. The method in brief: as §1
Assay [6] deals with Streptococcus pneumoniae. In words: Antimicrobial activity against erythromycin-resistant Streptococcus pneumoniae by broth microdilution method in presence of clavulanic acid. Put shortly:
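Broth microdilution in commercial pre-made microtiter trays using cation-adjusted Mueller-Hinton broth with 3 to 5% lysed horse blood. Pneumococcal isolates were tested, and MICs were interpreted by CLSI criteria.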

In brackets after ≈: the same amount, converted by molar mass.

As for `CC[C@H]1OC(=O)[C@H](C)[C@@H](O[C@H]2C[C@@](C)(OC)[C@@H](O)[C@H](C)O2)[C@H](C)[C@@H](O[C@@H]2O[C@H](C)C[C@H](N(C)C)[C@H]2O)[C@](C)(O)C[C@@H](C)CN(C)[C@H](C)[C@@H](O)[C@]1(C)O` [AZITHROMYCIN], in the assay with Streptococcus pneumoniae [1], the MIC was more than 2 µg/mL, the MIC50 is more than 2 µg/mL and the MIC90 is more than 2 µg/mL. Moreover, the Activity in the assay with Streptococcus pneumoniae [2] worked out at 100%. The Activity in the assay on Streptococcus pneumoniae [3] is listed as 0%.
`CN[C@H](CC(C)C)C(=O)N[C@H]1C(=O)N[C@@H](CC(N)=O)C(=O)N[C@H]2C(=O)N[C@H]3C(=O)N[C@H](C(=O)N[C@H](C(=O)O)c4cc(O)cc(O)c4-c4cc3ccc4O)[C@H](O)c3ccc(c(Cl)c3)Oc3cc2cc(c3O[C@@H]2O[C@H](CO)[C@@H](O)[C@H](O)[C@H]2O[C@H]2C[C@](C)(N)[C@H](O)[C@H](C)O2)Oc2ccc(cc2Cl)[C@H]1O` [VANCOMYCIN] had an MIC50 in the assay on Streptococcus pneumoniae [1] of less than 0.5 µg/mL. The same molecule came in with an MIC90 against Streptococcus pneumoniae [1] of less than 0.5 µg/mL. Further, the Activity with Streptococcus pneumoniae [2] is 0%; with Streptococcus pneumoniae [3] it was 100%.
In the assay on Streptococcus pneumoniae [1], `COc1c(N2CCNC(C)C2)c(F)cc2c(=O)c(C(=O)O)cn(C3CC3)c12` (stereo not drawn) [GATIFLOXACIN] came in with an MIC of less than 0.5 µg/mL, an MIC50 of less than 0.5 µg/mL and an MIC90 of less than 0.5 µg/mL. In addition, the Activity with Streptococcus pneumoniae [2] came to 0%. Besides, the Activity with Streptococcus pneumoniae [3] is reported as 100%.
For `CC1(C)S[C@@H]2[C@H](NC(=O)[C@H](N)c3ccc(O)cc3)C(=O)N2[C@H]1C(=O)O` [AMOXICILLIN], the Activity with Streptococcus pneumoniae [4] was determined as 28.4%. Besides, in the assay with Streptococcus pneumoniae [5], the Activity is 66.7%. Moreover, in the assay with Streptococcus pneumoniae [6], the MIC is less than 2 µg/mL, the MIC50 was less than 2 µg/mL and the MIC90 is more than 8 µg/mL.
In the assay on Streptococcus pneumoniae [1], `C[C@@H](O)[C@H]1C(=O)N2C(C(=O)O)=C(S[C@@H]3CN[C@H](C(=O)N(C)C)C3)[C@H](C)[C@H]12` [MEROPENEM] registered an MIC50 of 0.5 µg/mL (≈ 1.3 µM) and an MIC90 of 1 µg/mL (≈ 2.61 µM). Further, the Activity with Streptococcus pneumoniae [2] was 34.3%. Moreover, the Activity in the assay on Streptococcus pneumoniae [3] was found to be 33.3%.
In the assay with Streptococcus pneumoniae [1], `CC[C@H]1OC(=O)[C@H](C)[C@@H](O[C@H]2C[C@@](C)(OC)[C@@H](O)[C@H](C)O2)[C@H](C)[C@@H](O[C@@H]2O[C@H](C)C[C@H](N(C)C)[C@H]2O)[C@](C)(O)C[C@@H](C)C(=O)[C@H](C)[C@@H](O)[C@]1(C)O` [ERYTHROMYCIN] registered a minimum inhibitory concentration (MIC) of more than 2 µg/mL, an MIC50 of more than 2 µg/mL and an MIC90 of more than 2 µg/mL. In the assay with Streptococcus pneumoniae [2], the Activity is 100%. The Activity with Streptococcus pneumoniae [3] is reported as 0%.
On to `O=C(N[C@H](CO)[C@H](O)c1ccc([N+](=O)[O-])cc1)C(Cl)Cl` [CHLORAMPHENICOL], for which, in the assay on Streptococcus pneumoniae [1], the MIC50 turned out to be 4 µg/mL (≈ 12.4 µM) and the MIC90 was 8 µg/mL (≈ 24.8 µM). For the same molecule, the Activity in the assay with Streptococcus pneumoniae [2] is listed as 33.3%. The Activity in the assay on Streptococcus pneumoniae [3] is listed as 66.7%.
The like results for `CO/N=C(\C(=O)N[C@@H]1C(=O)N2C(C(=O)O)=C(COC(C)=O)CS[C@H]12)c1csc(N)n1` [CEFOTAXIME] were, in that order, 1 µg/mL (≈ 2.2 µM), 2 µg/mL (≈ 4.39 µM), 5.9% and 62.7%.
For `COc1c(N2C[C@@H]3CCCN[C@@H]3C2)c(F)cc2c(=O)c(C(=O)O)cn(C3CC3)c12` [MOXIFLOXACIN], the Activity is 0% with Streptococcus pneumoniae [2] and 100% in the assay with Streptococcus pneumoniae [3].
Regarding `CC(=O)NC[C@H]1CN(c2ccc(N3CCOCC3)c(F)c2)C(=O)O1` [LINEZOLID], the MIC50 with Streptococcus pneumoniae [1] amounted to 1 µg/mL (≈ 2.96 µM). The MIC90 against Streptococcus pneumoniae [1] is 1 µg/mL (≈ 2.96 µM). Besides, the Activity worked out at 0% in the assay on Streptococcus pneumoniae [2] and 100% in the assay on Streptococcus pneumoniae [3].
In the case of `CC1(C)S[C@@H]2[C@H](NC(=O)Cc3ccccc3)C(=O)N2[C@H]1C(=O)O` [PENICILLIN G], in the assay on Streptococcus pneumoniae [1], the MIC50 is 2 µg/mL (≈ 5.98 µM) and the MIC90 came to 4 µg/mL (≈ 12 µM). The Activity in the assay with Streptococcus pneumoniae [2] is listed as 68.6%. In addition, the Activity in the assay on Streptococcus pneumoniae [3] is reported as 24.5%.
The like results for `CCC[C@@H]1C[C@@H](C(=O)N[C@@H]([C@H]2O[C@H](SC)[C@H](O)[C@@H](O)[C@H]2O)[C@H](C)Cl)N(C)C1` [CLINDAMYCIN] were, in that order, more than 2 µg/mL, more than 2 µg/mL, 67.6% and 30.4%.
The like results for `C[C@H]1COc2c(N3CCN(C)CC3)c(F)cc3c(=O)c(C(=O)O)cn1c23.C[C@H]1COc2c(N3CCN(C)CC3)c(F)cc3c(=O)c(C(=O)O)cn1c23.O` [LEVOFLOXACIN] were, in that order, 1 µg/mL, 1 µg/mL, 0% and 100%.
In the assay on Streptococcus pneumoniae [1], `CN(C)[C@@H]1C(O)=C(C(N)=O)C(=O)[C@@]2(O)C(O)=C3C(=O)c4c(O)cccc4[C@@](C)(O)[C@H]3C[C@@H]12` [TETRACYCLINE] displayed an MIC50 not below 8 µg/mL and an MIC90 not below 8 µg/mL. For the same molecule, the Activity in the assay on Streptococcus pneumoniae [2] came out at 74.5%. Besides, the Activity in the assay on Streptococcus pneumoniae [3] was determined as 24.5%.

For orientation: MIC means the lowest concentration found to suppress growth. What is called MIC50 is the lowest concentration that inhibits either 50% of growth or 50% of the strains tested, depending on the study. Broadly, the MIC90 is the lowest concentration that inhibits either 90% of growth or 90% of the strains tested, depending on the study.
